≈ marks a conversion by molar mass, not a printed value.
How the values were obtained:
[1] = tested on: Staphylococcus aureus; assay: Antibacterial activity against Staphylococcus aureus BSA643 isolate with gyrA Ser84Leu and grlA Ser80Tyr, Glu84Gly mutant after 24 hrs by broth microdilution method; format: functional
[2] = tested on: Staphylococcus aureus; assay: Antibacterial activity against Staphylococcus aureus BSA678 isolate with gyrA Ser84Leu, Ser85Pro and grlA Ser80Phe, Glu84Lys mutant after 24 hrs by broth microdilution method
[3] = tested on: Staphylococcus aureus; assay: Antibacterial activity against Staphylococcus aureus ACH-0206 isolate with gyrA Ser84Leu mutant after 24 hrs by broth microdilution method; format: functional
Method in brief: (§1)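 Broth microdilution per CLSI guidelines. MIC taken as the lowest concentration preventing visible growth at 24 h. Each MIC determined at least twice.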

[4] = tested on: Staphylococcus aureus; assay: Antibacterial activity against Staphylococcus aureus ATCC 700699 isolate with gyrA Ser84Leu, Glu409Lys and grlA Ser80Phe mutant after 24 hrs by broth microdilution method; format: functional; conditions: ATCC 700699, 24 h
[5] = tested on: Staphylococcus aureus; assay: Antibacterial activity against Staphylococcus aureus ATCC 33591 isolate after 24 hrs by broth microdilution method; format: functional; conditions: ATCC 33591, 24 h; method in brief: as §1
[6] = tested on: Staphylococcus aureus; assay: Antibacterial activity against Staphylococcus aureus ACH-0186 isolate with gyrA Ser84Leu and grlA Ser80Phe, Ala116Val mutant after 24 hrs by broth microdilution method; format: functional
[7] = tested on: Staphylococcus aureus; assay: (§2) Antibacterial activity against Staphylococcus aureus ACH-0129 isolate with gyrA Ser84Leu, Glu88Val and grlA Ser80Phe, Ala116Val mutant after 24 hrs by broth microdilution method; format: functional
[8] = tested on: Staphylococcus aureus; assay: Antibacterial activity against Staphylococcus aureus ACH-0201 isolate with gyrA Ser84Leu, Glu88Val and grlA Ser80Phe, Ala116Val mutant after 24 hrs by broth microdilution method; format: functional
[9] = Inhibition of Staphylococcus aureus wild-type topoisomerase 4 decatenation activity assessed as unlinking of DNA microcircles from kinetoplast DNA
Method in brief: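 S. aureus topo IV reconstituted from His-purified recombinant GrlA and GrlB (E. coli BL21(DE3)pLysS expression), mixed 1:1 molar on ice 10 min. 0.1 μg catenated kDNA with 2 U enzyme, 30 min at 37°C in 1 mM ATP, 5 mM DTT, 5 mM MgCl2, 50 μg/ml BSA, 50 mM Tris-HCl pH 7.5, 250 mM potassium glutamate. Products on 1% agarose gel, ethidium-stained, quantitated; IC50 by nonlinear regression.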

[10] = tested on: Staphylococcus aureus; assay: Antibacterial activity against Staphylococcus aureus ACH-0192 isolate with gyrA Ser84Leu and grlA Ser80Phe, Ala116Val mutant after 24 hrs by broth microdilution method; format: functional
[11] = tested on: Staphylococcus aureus; assay: Antibacterial activity against Staphylococcus aureus ACH-0204 isolate with gyrA Ser84Leu mutant after 24 hrs by broth microdilution method; format: functional; method in brief: as §1
[12] = tested on: Staphylococcus aureus; assay: Antibacterial activity against Staphylococcus aureus ACH-0218 isolate with grlA Glu84Lys mutant after 24 hrs by broth microdilution method; format: functional; method in brief: as §1
[13] = tested on: Staphylococcus aureus; assay: Antibacterial activity against Staphylococcus aureus NY2746 isolate with gyrA Ser84Leu and grlA Ser80Phe mutant after 24 hrs by broth microdilution method; format: functional
[14] = Inhibition of Staphylococcus aureus […] topoisomerase 4 grlA S80F mutant decatenation activity assessed as unlinking of DNA microcircles from kinetoplast DNA
Method in brief: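 Recombinant S. aureus GrlA (Ser80Phe) and GrlB were mixed 1:1 molar on ice for 10 min. kDNA (0.1 μg) with 2 U enzyme, 30 min at 37°C, in 1 mM ATP, 5 mM MgCl2, 250 mM K-glutamate, 50 mM Tris pH 7.5. Reactions stopped with EDTA, run on 1% agarose-TBE and ethidium-stained, minicircles quantitated. IC50 by nonlinear regression.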

[15] = tested on: Staphylococcus aureus; assay: Antibacterial activity against Staphylococcus aureus ACH-0210 isolate with gyrA Ser84Leu and grlA Ser80Phe mutant after 24 hrs by broth microdilution method; format: functional
[16] = tested on: Staphylococcus aureus; assay: Antibacterial activity against Staphylococcus aureus ACH-0221 isolate with gyrA Ser84Leu mutant after 24 hrs by broth microdilution method; format: functional; method in brief: as §1
[17] = tested on: Staphylococcus aureus; assay: Antibacterial activity against Staphylococcus aureus ACH-0201 isolate with gyrA Ser84Leu, Glu88Val and grlA Ser80Phe, Ala116Val mutant assessed as doubling time of bacterial growth at 1 ug/ml; format: functional
Method in brief: (§3)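 Overnight cultures in MH or Mueller-Hinton II medium at 37°C with aeration were diluted to OD625 of about 0.05. Turbidity was read every 30 min over the first 7 h. Doubling time was estimated from log OD625 versus time growth curves.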

[18] = tested on: Staphylococcus aureus; assay: Antibacterial activity against Staphylococcus aureus NY2746 isolate with gyrA Ser84Leu and grlA Ser80Phe mutant assessed as doubling time of bacterial growth at 1 ug/ml; format: functional; method in brief: as §3
[19] = tested on: Staphylococcus aureus; assay: Antibacterial activity against Staphylococcus aureus ACH-0192 isolate with gyrA Ser84Leu and grlA Ser80Phe, Ala116Val mutant assessed as doubling time of bacterial growth at 1 ug/ml; format: functional; method in brief: as §3
[20] = tested on: Staphylococcus aureus; assay: Antibacterial activity against Staphylococcus aureus ACH-0216 isolate with grlA Ser80Phe mutant after 24 hrs by broth microdilution method; format: functional; method in brief: as §1
[21] = tested on: Staphylococcus aureus; assay: Antibacterial activity against Staphylococcus aureus ATCC 29213 assessed as doubling time of bacterial growth at 1 ug/ml; format: functional; method in brief: as §3
[22] = tested on: Staphylococcus aureus; assay: Antibacterial activity against Staphylococcus aureus ATCC 29213 after 24 hrs by broth microdilution method; format: functional; conditions: ATCC 29213, 24 h; method in brief: as §1
[23] = tested on: Staphylococcus aureus; assay: Antibacterial activity against Staphylococcus aureus ACH-0203 isolate with gyrA Ser84Leu and grlA Ser80Phe, Ala116Val mutant assessed as doubling time of bacterial growth at 1 ug/ml; format: functional; method in brief: as §3
[24] = tested on: Staphylococcus aureus; assay: Antibacterial activity against Staphylococcus aureus ACH-0130 isolate with gyrA Ser84Leu, Glu88Val and grlA Ser80Phe, Ala116Val mutant assessed as doubling time of bacterial growth at 1 ug/ml; format: functional; method in brief: as §3
[25] = tested on: Staphylococcus aureus; assay: Antibacterial activity against Staphylococcus aureus ACH-0129 isolate with gyrA Ser84Leu, Glu88Val and grlA Ser80Phe, Ala116Val mutant assessed as doubling time of bacterial growth at 1 ug/ml; format: functional; method in brief: as §3
[26] = tested on: Staphylococcus aureus; assay: as §2; format: functional; remark: listed apart in the source
[27] = tested on: Staphylococcus aureus; assay: Antibacterial activity against Staphylococcus aureus ACH-0231 isolate with gyrA Ser84Leu, Glu88Lys and grlA Ser80Tyr, Glu84Gly mutant after 24 hrs by broth microdilution method; format: functional
[28] = tested on: Staphylococcus aureus; assay: Antibacterial activity against Staphylococcus aureus ACH-0203 isolate with gyrA Ser84Leu and grlA Ser80Phe, Ala116Val mutant after 24 hrs by broth microdilution method; format: functional; method in brief: as §1
[29] = tested on: Staphylococcus aureus; assay: Antibacterial activity against Staphylococcus aureus ACH-0126 isolate with gyrA Ser84Leu and grlA Ser80Phe mutant after 24 hrs by broth microdilution method; format: functional
[30] = tested on: Staphylococcus aureus; assay: Antibacterial activity against Staphylococcus aureus BSA643 isolate with gyrA Ser84Leu and grlA Ser80Tyr, Glu84Gly mutant assessed as doubling time of bacterial growth at 1 ug/ml; format: functional; method in brief: as §3
[31] = tested on: Staphylococcus aureus; assay: Antibacterial activity against Staphylococcus aureus ACH-0186 isolate with gyrA Ser84Leu and grlA Ser80Phe mutant assessed as doubling time of bacterial growth at 1 ug/ml; format: functional; method in brief: as §3
[32] = tested on: Staphylococcus aureus; assay: Antibacterial activity against Staphylococcus aureus ACH-0126 isolate with gyrA Ser84Leu and grlA Ser80Phe mutant assessed as doubling time of bacterial growth at 1 ug/ml; format: functional; method in brief: as §3
[33] = target: DNA gyrase subunit A (Staphylococcus aureus, UniProt P20831, S84L); assay: Inhibition of Staphylococcus aureus DNA gyrase gyrA S84L mutant supercoiling activity assessed as effect on conversion of relaxed pBR322 DNA to supercoiled form
[34] = tested on: Staphylococcus aureus; assay: Antibacterial activity against Staphylococcus aureus ATCC 700699 isolate with gyrA Ser84Leu, Glu409Lys and grlA Ser80Phe mutant assessed as doubling time of bacterial growth at 1 ug/ml; format: functional; method in brief: as §3
[35] = tested on: Staphylococcus aureus; assay: Antibacterial activity against Staphylococcus aureus ACH-0231 isolate with gyrA Ser84Leu, Glu88Lys and grlA Ser80Tyr, Glu84Gly mutant assessed as doubling time of bacterial growth at 1 ug/ml; format: functional; method in brief: as §3
[36] = tested on: Staphylococcus aureus; assay: Antibacterial activity against Staphylococcus aureus BSA678 isolate with gyrA Ser84Leu, Ser85Pro and grlA Ser80Phe, Glu84Lys mutant assessed as doubling time of bacterial growth at 1 ug/ml
[37] = tested on: Staphylococcus aureus; assay: Antibacterial activity against Staphylococcus aureus ACH-0141 isolate with gyrA Ser84Leu, Glu88Val and grlA Ser80Phe, Ala116Val mutant assessed as doubling time of bacterial growth at 1 ug/ml; format: functional; method in brief: as §3
[38] = tested on: Staphylococcus aureus; assay: Antibacterial activity against Staphylococcus aureus ACH-0141 isolate with gyrA Ser84Leu, Glu88Val and grlA Ser80Phe, Ala116Val mutant after 24 hrs by broth microdilution method; format: functional

SMILES: COc1c(-c2ccnc(C)c2)c(F)cc2c(=O)c3c(=O)[nH]sc3n(C3CC3)c12
- MIC [1]: 0.125 µg/mL (≈ 0.315 µM)
- MIC [2]: 0.5 µg/mL (≈ 1.26 µM)
- MIC [3]: 0.015 µg/mL (≈ 0.0377 µM)
- MIC [4]: 0.25 µg/mL (≈ 0.629 µM)
- MIC [5]: 0.004 µg/mL (≈ 0.0101 µM)
- MIC [6]: 0.5 µg/mL (≈ 1.26 µM)
- MIC [7]: 0.5 µg/mL (≈ 1.26 µM)
- MIC [8]: 2 µg/mL (≈ 5.03 µM)
- IC50 [9]: 1 µM
- MIC [10]: 0.5 µg/mL (≈ 1.26 µM)
- MIC [11]: 0.016 µg/mL (≈ 0.0403 µM)
- MIC [12]: 0.008 µg/mL (≈ 0.0201 µM)
- MIC [13]: 0.25 µg/mL (≈ 0.629 µM)
- IC50 [14]: 15.8 µM
- MIC [15]: 0.125 µg/mL (≈ 0.315 µM)
- MIC [16]: 0.03 µg/mL (≈ 0.0755 µM)
- Time [17]: 180 min
- Time [18]: 33 min
- Time [19]: 121 min
- MIC [20]: 0.008 µg/mL (≈ 0.0201 µM)
- Time [21]: 30 min
- MIC [22]: 0.004 µg/mL (≈ 0.0101 µM)
- Time [23]: 338 min
- Time [24]: 52 min
- Time [25]: 40 min
- MIC [26]: 0.5 µg/mL (≈ 1.26 µM)
- MIC [27]: 2 µg/mL (≈ 5.03 µM)
- MIC [28]: 1 µg/mL (≈ 2.52 µM)
- MIC [29]: 0.125 µg/mL (≈ 0.315 µM)
- Time [30]: 38 min
- Time [31]: 34 min
- Time [32]: 34 min
- IC50 [33]: 52.3 µM
- Time [34]: 39 min
- Time [35]: 35 min
- Time [36]: 42 min
- Time [37]: 340 min
- MIC [38]: 2 µg/mL (≈ 5.03 µM)
